Results published in ChEMBL document CHEMBL4152188, “Design, synthesis and biological evaluation of C(4) substituted monobactams as antibacterial agents against multidrug-resistant Gram-negative bacteria” (Eur J Med Chem, 2018).

Tests used:
Format in all cases: functional
Pseudomonas aeruginosa [1] = test: Antibacterial activity against IMP-4 producing Pseudomonas aeruginosa isolate 209471 after 18 hrs by CLSI broth microdilution method; settings: isolate 209471, 18 h
Klebsiella pneumoniae [2] = test: Selectivity index, ratio of MIC for against KPC-2 producing Klebsiella pneumoniae isolate 209735 to MIC for against KPC-2 producing Klebsiella pneumoniae isolate 209735 in presence of BPL
Klebsiella pneumoniae [3] = test: Selectivity index, ratio of MIC for against KPC-2 producing Klebsiella pneumoniae isolate 212232 to MIC for against KPC-2 producing Klebsiella pneumoniae isolate 212232 in presence of BPL
Pseudomonas aeruginosa [4] = test: Antibacterial activity against IMP-4 producing Pseudomonas aeruginosa isolate 212886 after 18 hrs in presence of BPL by CLSI broth microdilution method; settings: isolate 212886, 18 h
In short: (§1)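 CLSI broth microdilution against clinical isolates (ESBL E. coli, KPC-2 MDR K. pneumoniae, IMP-4 MDR P. aeruginosa; five per species). Iron limitation: Mueller-Hinton broth supplemented with 16 mg/liter 2,2'-bipyridyl to complex iron and induce iron uptake systems. Read-out: MIC.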

Escherichia coli [5] = test: Antibacterial activity against extended-spectrum beta-lactamase producing Escherichia coli isolate 209285 after 18 hrs by CLSI broth microdilution method; settings: isolate 209285, 18 h
Klebsiella pneumoniae [6] = test: Antibacterial activity against KPC-2 producing Klebsiella pneumoniae isolate 212232 after 18 hrs by CLSI broth microdilution method; settings: isolate 212232, 18 h
Pseudomonas aeruginosa [7] = test: Antibacterial activity against IMP-4 producing Pseudomonas aeruginosa isolate 209321 after 18 hrs in presence of BPL by CLSI broth microdilution method; settings: isolate 209321, 18 h; in short: as §1
Klebsiella pneumoniae [8] = test: Antibacterial activity against KPC-2 producing Klebsiella pneumoniae isolate 209632 after 18 hrs in presence of BPL by CLSI broth microdilution method; settings: isolate 209632, 18 h; in short: as §1
Escherichia coli [9] = test: Selectivity index, ratio of MIC for against extended-spectrum beta-lactamase producing Escherichia coli isolate 208687 to MIC for extended-spectrum beta-lactamase producing Escherichia coli isolate 208687 in presence of BPL
Klebsiella pneumoniae [10] = test: Antibacterial activity against KPC-2 producing Klebsiella pneumoniae isolate 212423 after 18 hrs by CLSI broth microdilution method; settings: isolate 212423, 18 h
Escherichia coli [11] = test: Antibacterial activity against extended-spectrum beta-lactamase producing Escherichia coli isolate 209285 after 18 hrs in presence of BPL by CLSI broth microdilution method; settings: isolate 209285, 18 h; in short: as §1
Pseudomonas aeruginosa [12] = test: Antibacterial activity against IMP-4 producing Pseudomonas aeruginosa isolate 208247 after 18 hrs in presence of BPL by CLSI broth microdilution method; settings: isolate 208247, 18 h; in short: as §1
Escherichia coli [13] = test: Selectivity index, ratio of MIC for against extended-spectrum beta-lactamase producing Escherichia coli isolate 106342 to MIC for extended-spectrum beta-lactamase producing Escherichia coli isolate 106342 in presence of BPL
Pseudomonas aeruginosa [14] = test: Antibacterial activity against IMP-4 producing Pseudomonas aeruginosa isolate 207272 after 18 hrs in presence of BPL by CLSI broth microdilution method; settings: isolate 207272, 18 h; in short: as §1
Klebsiella pneumoniae [15] = test: Selectivity index, ratio of MIC for against KPC-2 producing Klebsiella pneumoniae isolate 209632 to MIC for against KPC-2 producing Klebsiella pneumoniae isolate 209632 in presence of BPL
Escherichia coli [16] = test: Antibacterial activity against extended-spectrum beta-lactamase producing Escherichia coli isolate 208687 after 18 hrs by CLSI broth microdilution method; settings: isolate 208687, 18 h
Klebsiella pneumoniae [17] = test: Antibacterial activity against KPC-2 producing Klebsiella pneumoniae isolate 209735 after 18 hrs by CLSI broth microdilution method; settings: isolate 209735, 18 h
Pseudomonas aeruginosa [18] = test: Selectivity index, ratio of MIC for against IMP-4 producing Pseudomonas aeruginosa isolate 209321 to MIC for against IMP-4 producing Pseudomonas aeruginosa isolate 209321 in presence of BPL
Pseudomonas aeruginosa [19] = test: Antibacterial activity against IMP-4 producing Pseudomonas aeruginosa isolate 209471 after 18 hrs in presence of BPL by CLSI broth microdilution method; settings: isolate 209471, 18 h; in short: as §1
Escherichia coli [20] = test: Selectivity index, ratio of MIC for against extended-spectrum beta-lactamase producing Escherichia coli isolate 209285 to MIC for extended-spectrum beta-lactamase producing Escherichia coli isolate 209285 in presence of BPL
Klebsiella pneumoniae [21] = test: Antibacterial activity against KPC-2 producing Klebsiella pneumoniae isolate 212232 after 18 hrs in presence of BPL by CLSI broth microdilution method; settings: isolate 212232, 18 h; in short: as §1
Klebsiella pneumoniae [22] = test: Antibacterial activity against KPC-2 producing Klebsiella pneumoniae isolate 209632 after 18 hrs by CLSI broth microdilution method; settings: isolate 209632, 18 h
Pseudomonas aeruginosa [23] = test: Antibacterial activity against IMP-4 producing Pseudomonas aeruginosa isolate 208247 after 18 hrs by CLSI broth microdilution method; settings: isolate 208247, 18 h
Escherichia coli [24] = test: Antibacterial activity against extended-spectrum beta-lactamase producing Escherichia coli isolate 212648 after 18 hrs in presence of BPL by CLSI broth microdilution method; settings: isolate 212648, 18 h; in short: as §1
Escherichia coli [25] = test: Antibacterial activity against extended-spectrum beta-lactamase producing Escherichia coli isolate 208687 after 18 hrs in presence of BPL by CLSI broth microdilution method; settings: isolate 208687, 18 h; in short: as §1
Klebsiella pneumoniae [26] = test: Antibacterial activity against KPC-2 producing Klebsiella pneumoniae isolate 212229 after 18 hrs in presence of BPL by CLSI broth microdilution method; settings: isolate 212229, 18 h; in short: as §1
Escherichia coli [27] = test: Antibacterial activity against extended-spectrum beta-lactamase producing Escherichia coli isolate 106342 after 18 hrs in presence of BPL by CLSI broth microdilution method; settings: isolate 106342, 18 h; in short: as §1
Pseudomonas aeruginosa [28] = test: Antibacterial activity against IMP-4 producing Pseudomonas aeruginosa isolate 212886 after 18 hrs by CLSI broth microdilution method; settings: isolate 212886, 18 h
Klebsiella pneumoniae [29] = test: Antibacterial activity against KPC-2 producing Klebsiella pneumoniae isolate 212229 after 18 hrs by CLSI broth microdilution method; settings: isolate 212229, 18 h
Pseudomonas aeruginosa [30] = test: Antibacterial activity against IMP-4 producing Pseudomonas aeruginosa isolate 209321 after 18 hrs by CLSI broth microdilution method; settings: isolate 209321, 18 h
Pseudomonas aeruginosa [31] = test: Antibacterial activity against IMP-4 producing Pseudomonas aeruginosa isolate 207272 after 18 hrs by CLSI broth microdilution method; settings: isolate 207272, 18 h
Escherichia coli [32] = test: Antibacterial activity against Escherichia coli isolate 210737 after 18 hrs by CLSI broth microdilution method; settings: isolate 210737, 18 h
Escherichia coli [33] = test: Antibacterial activity against extended-spectrum beta-lactamase producing Escherichia coli isolate 212648 after 18 hrs by CLSI broth microdilution method; settings: isolate 212648, 18 h
Escherichia coli [34] = test: Selectivity index, ratio of MIC for against Escherichia coli isolate 210737 to MIC for Escherichia coli isolate 210737 in presence of BPL
Escherichia coli [35] = test: Selectivity index, ratio of MIC for against extended-spectrum beta-lactamase producing Escherichia coli isolate 212648 to MIC for extended-spectrum beta-lactamase producing Escherichia coli isolate 212648 in presence of BPL
Klebsiella pneumoniae [36] = test: Selectivity index, ratio of MIC for against KPC-2 producing Klebsiella pneumoniae isolate 212423 to MIC for against KPC-2 producing Klebsiella pneumoniae isolate 212423 in presence of BPL
Escherichia coli [37] = test: Antibacterial activity against Escherichia coli isolate 210737 after 18 hrs in presence of BPL by CLSI broth microdilution method; settings: isolate 210737, 18 h; in short: as §1
Klebsiella pneumoniae [38] = test: Selectivity index, ratio of MIC for against KPC-2 producing Klebsiella pneumoniae isolate 212229 to MIC for against KPC-2 producing Klebsiella pneumoniae isolate 212229 in presence of BPL
Escherichia coli [39] = test: Antibacterial activity against extended-spectrum beta-lactamase producing Escherichia coli isolate 106342 after 18 hrs by CLSI broth microdilution method; settings: isolate 106342, 18 h
Klebsiella pneumoniae [40] = test: Antibacterial activity against KPC-2 producing Klebsiella pneumoniae isolate 209735 after 18 hrs in presence of BPL by CLSI broth microdilution method; settings: isolate 209735, 18 h; in short: as §1
Klebsiella pneumoniae [41] = test: Antibacterial activity against KPC-2 producing Klebsiella pneumoniae isolate 212423 after 18 hrs in presence of BPL by CLSI broth microdilution method; settings: isolate 212423, 18 h; in short: as §1
Pseudomonas aeruginosa [42] = test: Selectivity index, ratio of MIC for against IMP-4 producing Pseudomonas aeruginosa isolate 207272 to MIC for against IMP-4 producing Pseudomonas aeruginosa isolate 207272 in presence of BPL
Pseudomonas aeruginosa [43] = test: Selectivity index, ratio of MIC for against IMP-4 producing Pseudomonas aeruginosa isolate 209471 to MIC for against IMP-4 producing Pseudomonas aeruginosa isolate 209471 in presence of BPL

CC(C)C(O/N=C(\C(=O)NC1C(=O)N(S(=O)(=O)O)C12CCCCC2)c1csc(N)n1)c1cc(=O)c(O)cn1O (centres undefined)
16 µg/mL: MIC (Klebsiella pneumoniae [6]) | MIC (Klebsiella pneumoniae [17]) | MIC (Escherichia coli [27]) | MIC (Escherichia coli [32])
32 µg/mL: MIC (Escherichia coli [16]) | MIC (Escherichia coli [39])
4 µg/mL: MIC (Klebsiella pneumoniae [8]) | MIC (Escherichia coli [25]) | MIC (Klebsiella pneumoniae [26]) | MIC (Klebsiella pneumoniae [40]) | MIC (Klebsiella pneumoniae [41])
8: Selectivity Index (Escherichia coli [9]) | Selectivity Index (Escherichia coli [20])
4: Selectivity Index (Klebsiella pneumoniae [2])
1 µg/mL: MIC (Klebsiella pneumoniae [21])
2: Selectivity Index (Escherichia coli [13]) | Selectivity Index (Klebsiella pneumoniae [15]) | Selectivity Index (Escherichia coli [34]) | Selectivity Index (Klebsiella pneumoniae [36]) | Selectivity Index (Klebsiella pneumoniae [38])
16: Selectivity Index (Klebsiella pneumoniae [3])
64 µg/mL: MIC (Escherichia coli [5]) | MIC (Pseudomonas aeruginosa [7]) | MIC (Pseudomonas aeruginosa [12]) | MIC (Pseudomonas aeruginosa [30])
> 64 µg/mL: MIC (Pseudomonas aeruginosa [1]) | MIC (Pseudomonas aeruginosa [4]) | MIC (Pseudomonas aeruginosa [14]) | MIC (Pseudomonas aeruginosa [19]) | MIC (Pseudomonas aeruginosa [23]) | MIC (Escherichia coli [24]) | MIC (Pseudomonas aeruginosa [28]) | MIC (Pseudomonas aeruginosa [31]) | MIC (Escherichia coli [33])
8 µg/mL: MIC (Klebsiella pneumoniae [10]) | MIC (Escherichia coli [11]) | MIC (Klebsiella pneumoniae [22]) | MIC (Klebsiella pneumoniae [29]) | MIC (Escherichia coli [37])
2 - 8: Selectivity Index (Escherichia coli [35])
1: Selectivity Index (Pseudomonas aeruginosa [18])

CC(C)C(O/N=C(\C(=O)N[C@@H]1C(=O)N(S(=O)(=O)O)[C@@H]1CN1CCNCC1)c1csc(N)n1)c1cc(=O)c(O)cn1O (some centres undefined)
4: Selectivity Index (Escherichia coli [20]) | Selectivity Index (Escherichia coli [35])
2: Selectivity Index (Escherichia coli [9]) | Selectivity Index (Escherichia coli [13]) | Selectivity Index (Klebsiella pneumoniae [36])
32 µg/mL: MIC (Pseudomonas aeruginosa [7]) | MIC (Pseudomonas aeruginosa [30])
1 µg/mL: MIC (Escherichia coli [25]) | MIC (Escherichia coli [27]) | MIC (Escherichia coli [32]) | MIC (Escherichia coli [37])
2 µg/mL: MIC (Escherichia coli [5]) | MIC (Escherichia coli [16]) | MIC (Klebsiella pneumoniae [26]) | MIC (Klebsiella pneumoniae [29]) | MIC (Escherichia coli [33]) | MIC (Escherichia coli [39]) | MIC (Klebsiella pneumoniae [41])
4 µg/mL: MIC (Klebsiella pneumoniae [6]) | MIC (Klebsiella pneumoniae [10])
1: Selectivity Index (Pseudomonas aeruginosa [18]) | Selectivity Index (Pseudomonas aeruginosa [42]) | Selectivity Index (Pseudomonas aeruginosa [43]) | Selectivity Index (Escherichia coli [34]) | Selectivity Index (Klebsiella pneumoniae [38])
8: Selectivity Index (Klebsiella pneumoniae [3])
0.5 µg/mL: MIC (Escherichia coli [11]) | MIC (Klebsiella pneumoniae [21]) | MIC (Escherichia coli [24])
64 µg/mL: MIC (Pseudomonas aeruginosa [1]) | MIC (Pseudomonas aeruginosa [14]) | MIC (Pseudomonas aeruginosa [19]) | MIC (Pseudomonas aeruginosa [31])
1 - 8: Selectivity Index (Klebsiella pneumoniae [2]) | Selectivity Index (Klebsiella pneumoniae [15])
> 64 µg/mL: MIC (Pseudomonas aeruginosa [4]) | MIC (Klebsiella pneumoniae [8]) | MIC (Pseudomonas aeruginosa [12]) | MIC (Klebsiella pneumoniae [17]) | MIC (Klebsiella pneumoniae [22]) | MIC (Pseudomonas aeruginosa [23]) | MIC (Pseudomonas aeruginosa [28]) | MIC (Klebsiella pneumoniae [40])
